# Measurements collected from several papers.
# Lines come from different studies, so protocols differ.
# Target: Serine/threonine-protein kinase LATS2 (LATS2, Homo sapiens, UniProt Q9NRM7)
# Sequence (Q9NRM7 1-1088, as in one of the studies): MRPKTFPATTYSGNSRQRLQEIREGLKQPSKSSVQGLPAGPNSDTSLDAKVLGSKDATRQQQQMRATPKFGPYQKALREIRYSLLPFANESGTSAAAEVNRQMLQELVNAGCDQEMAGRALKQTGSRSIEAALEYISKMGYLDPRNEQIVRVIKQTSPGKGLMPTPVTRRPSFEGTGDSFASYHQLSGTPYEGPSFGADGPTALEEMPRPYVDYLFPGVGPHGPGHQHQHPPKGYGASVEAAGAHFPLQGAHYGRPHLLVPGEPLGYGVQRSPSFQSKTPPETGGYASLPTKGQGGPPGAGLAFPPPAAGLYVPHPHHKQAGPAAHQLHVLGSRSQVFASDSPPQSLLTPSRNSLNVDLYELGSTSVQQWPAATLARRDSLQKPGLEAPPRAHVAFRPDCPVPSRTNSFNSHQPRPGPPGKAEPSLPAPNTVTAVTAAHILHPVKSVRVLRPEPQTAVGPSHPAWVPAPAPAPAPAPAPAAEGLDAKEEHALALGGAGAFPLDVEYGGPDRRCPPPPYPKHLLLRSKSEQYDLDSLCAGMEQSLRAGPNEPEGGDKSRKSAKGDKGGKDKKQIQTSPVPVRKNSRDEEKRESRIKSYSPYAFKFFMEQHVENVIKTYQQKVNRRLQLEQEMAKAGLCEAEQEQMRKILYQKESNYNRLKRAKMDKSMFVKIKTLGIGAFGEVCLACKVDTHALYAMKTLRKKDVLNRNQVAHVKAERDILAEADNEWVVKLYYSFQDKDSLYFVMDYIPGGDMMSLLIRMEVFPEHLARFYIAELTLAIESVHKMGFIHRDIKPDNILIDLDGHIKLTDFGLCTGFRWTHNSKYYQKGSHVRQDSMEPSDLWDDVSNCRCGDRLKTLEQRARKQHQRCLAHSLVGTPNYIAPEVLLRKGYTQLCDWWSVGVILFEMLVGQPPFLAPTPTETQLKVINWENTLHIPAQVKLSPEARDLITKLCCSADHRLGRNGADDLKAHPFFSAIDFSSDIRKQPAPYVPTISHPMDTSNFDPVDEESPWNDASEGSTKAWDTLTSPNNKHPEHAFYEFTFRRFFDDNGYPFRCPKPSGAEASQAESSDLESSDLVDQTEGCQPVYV
Structure (SMILES),read-out,method,tested at,remaining binding
CN(c1nccc(-c2cnn3ncccc23)n1)C1CC1,binding,,1 µM,100%
Cc1nccc(COC(=O)N2C[C@@H]3[C@@H](CNC(=O)c4ccc5[nH]nnc5c4)[C@@H]3C2)n1,cell-free assay,competition with immobilised ligand,1 µM,97%
C[C@H]1CCN(c2nccc(-c3cnn4ncccc34)n2)C1,binding,,1 µM,83%
Cn1nc(C(=O)NCc2ccc(C(=O)O)cc2)cc1-c1ccc2[nH]ccc2c1,cell-free assay,competition with immobilised ligand,0.1 µM,100%
F[C@@H]1CCN(c2nccc(-c3cnn4ncccc34)n2)C1,binding,,1 µM,100%
CN(C)CC#Cc1ccc(OCCCc2sc(N3CCc4cccc(C(=O)Nc5nc6ccccc6s5)c4C3)nc2C(=O)O)c(F)c1,cell-free assay,competition with immobilised ligand,1 µM,95%
c1cnn2ncc(-c3ccnc(N4CCC45COC5)n3)c2c1,binding,,1 µM,88%
C[C@@]1(Cc2ccc(C#N)cc2)C(=O)N(c2cc(Cl)cc(Cl)c2)c2ncc(C(=O)NC3(c4nc(C5CCC5)no4)CC3)n21,cell-free assay,competition with immobilised ligand,1 µM,92%
CNC(=O)[C@@H]1CC[C@@H](n2c(-c3ccc4cnccc4c3)nc3ccc(C(=O)NCc4cccc(C(N)=O)c4)cc32)C1,binding,competition with immobilised ligand,1 µM,100%
CC1CCCN1c1nccc(-c2cnn3ncccc23)n1 (centres unmarked),binding,,1 µM,100%
COc1ncc2cc3ccccc3nc2c1C#N,cell-free assay,competition with immobilised ligand,5 µM,90%
NS(=O)(=O)c1cc(NC(=O)Cc2ccccc2)ccc1Oc1cccc(Cl)c1,cell-free assay,competition with immobilised ligand,1 µM,94%
O=C(NCCCN1CCOCC1)c1ccc(Nc2nccc(-c3cc4ccccc4s3)n2)cc1,binding,competition with immobilised ligand,1 µM,100%
COc1cnc(Nc2cccc(S(N)(=O)=O)c2)nc1N1CCN(c2ccccc2)CC1,binding,competition with immobilised ligand,1 µM,74%
CN(C)c1ncc(F)c(-c2cnn3ncccc23)n1,binding,,1 µM,72%
O=C(c1ccc(Nc2nccc(-c3cc4ccccc4s3)n2)cc1)N1CCC(N2CCCC2)CC1,binding,competition with immobilised ligand,1 µM,72%
CCN1CCN(Cc2ccc(C(=O)Nc3ccc(C)c(Oc4ccc5c(c4)CC(=O)N5)c3)cc2C(F)(F)F)CC1,binding,competition with immobilised ligand,1 µM,100%
O=C(Nc1c[nH]nc1C(=O)NC1CCNCC1)c1cc(F)cc(F)c1,binding,competition with immobilised ligand,1 µM,94%
CS(=O)(=O)NCC[C@H](NC(=O)c1cncc2c1cnn2-c1ccc(F)cc1)c1ccnc(S(C)(=O)=O)c1,cell-free assay,competition with immobilised ligand,1 µM,97%
c1cncc(-c2cccc(Nc3nccc(NC4CCCCC4)n3)c2)c1,binding,competition with immobilised ligand,10 µM,12%
